Experimental data as given in ChEMBL document CHEMBL1124798, “Design of peptidomimetic delta opioid receptor antagonists using the message-address concept” (J Med Chem, 1990).

How the values were obtained:
[1] = target: Kappa-type opioid receptor (Cavia porcellus) (UniProt P41144); experiment: Antagonist potency was determined as the ratio of [antagonist] to (IC50 ratio-1) for Opioid receptor kappa 1; format: functional
How it was run: (§1)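 Ke (nM) = [antagonist]/(IC50 ratio − 1). IC50 ratio is agonist IC50 with antagonist over the control IC50 in the same preparation. Antagonist preincubated 15 min. Agonists: DADLE in mouse vas deferens (δ); morphine (μ) and ethylketazocine (κ) in guinea pig ileum. n ≥ 3.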

[2] = target: Kappa-type opioid receptor (Cavia porcellus) (UniProt P41144); experiment: Opioid receptor kappa 1 antagonistic activity was measured by the displacement of ethylketazocine in the guinea pig ileum at a concentration of 100 nM; format: functional, tissue-based
How it was run: (§2)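 Guinea pig ileum. Antagonist (nM, as stated on line) incubated 15 min before testing. Agonists: morphine (μ) and ethylketazocine (κ).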

[3] = target: Mu-type opioid receptor (Cavia porcellus) (UniProt P97266); experiment: Opioid receptor mu antagonistic activity was measured by the displacement of morphine in the guinea pig ileum at a concentration of 100 nM; format: functional, tissue-based; how it was run: as §2
Mu-type opioid receptor (Cavia porcellus), sequence (P97266 whole entry): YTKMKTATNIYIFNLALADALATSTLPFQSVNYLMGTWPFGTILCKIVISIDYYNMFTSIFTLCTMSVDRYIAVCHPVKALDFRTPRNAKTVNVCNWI

[4] = target: Mu-type opioid receptor (Cavia porcellus) (UniProt P97266); experiment: Opioid receptor mu 1 antagonistic activity was measured by the displacement of morphine in the guinea pig ileum at a concentration of 100 nM; format: functional, tissue-based; how it was run: as §2
[5] = target: Delta-type opioid receptor (Mus musculus) (UniProt P32300); experiment: Opioid receptor delta 1 antagonistic activity was measured by the displacement of DADLE in the mouse vas deferens at a concentration of 100 nM; format: functional
Delta-type opioid receptor (Mus musculus), sequence (P32300 whole entry): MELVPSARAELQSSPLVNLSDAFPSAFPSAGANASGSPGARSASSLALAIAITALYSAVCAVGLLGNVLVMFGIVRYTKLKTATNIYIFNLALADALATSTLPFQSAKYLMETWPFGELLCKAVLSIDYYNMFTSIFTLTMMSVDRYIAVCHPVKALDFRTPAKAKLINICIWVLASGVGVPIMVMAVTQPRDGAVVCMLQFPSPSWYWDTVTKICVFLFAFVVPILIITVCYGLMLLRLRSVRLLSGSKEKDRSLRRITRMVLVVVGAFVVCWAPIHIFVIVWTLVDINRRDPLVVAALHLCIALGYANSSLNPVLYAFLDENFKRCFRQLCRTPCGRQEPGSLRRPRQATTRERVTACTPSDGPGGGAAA
How it was run: (§3)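 Mouse vas deferens. Antagonist (nM, as stated on line) incubated with the preparation 15 min before testing. δ agonist [D-Ala2,D-Leu5]enkephalin.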

[6] = target: Mu-type opioid receptor (Cavia porcellus) (UniProt P97266); experiment: Antagonist potency was determined as the ratio of [antagonist] to (IC50 ratio-1) for Opioid receptor mu 1; format: functional; how it was run: as §1
[7] = target: Kappa-type opioid receptor (Cavia porcellus) (UniProt P41144); experiment: Opioid receptor kappa antagonistic activity was measured by the displacement of ethylketazocine in the guinea pig ileum at a concentration of 100 nM; format: functional, tissue-based; how it was run: as §2
[8] = target: Delta-type opioid receptor (Mus musculus) (UniProt P32300); experiment: Opioid receptor delta antagonistic activity was measured by the displacement of DADLE in the mouse vas deferens at a concentration of 100 nM; format: functional; how it was run: as §3
[9] = target: Delta-type opioid receptor (Mus musculus) (UniProt P32300); experiment: Antagonist potency was determined as the ratio of [antagonist] to (IC50 ratio-1) for opioid receptor delta 1; format: functional; how it was run: as §1
[10] = target: Opioid receptors; mu & delta (Homo sapiens) (UniProt P41143+P35372); experiment: Selectivity ratio was determined from Ke value of Opioid receptor mu 1 and Opioid receptor delta 1; format: protein assay; conditions: Cavia porcellus
Opioid receptors; mu & delta (Homo sapiens), sequence (P35372 whole entry, looked up): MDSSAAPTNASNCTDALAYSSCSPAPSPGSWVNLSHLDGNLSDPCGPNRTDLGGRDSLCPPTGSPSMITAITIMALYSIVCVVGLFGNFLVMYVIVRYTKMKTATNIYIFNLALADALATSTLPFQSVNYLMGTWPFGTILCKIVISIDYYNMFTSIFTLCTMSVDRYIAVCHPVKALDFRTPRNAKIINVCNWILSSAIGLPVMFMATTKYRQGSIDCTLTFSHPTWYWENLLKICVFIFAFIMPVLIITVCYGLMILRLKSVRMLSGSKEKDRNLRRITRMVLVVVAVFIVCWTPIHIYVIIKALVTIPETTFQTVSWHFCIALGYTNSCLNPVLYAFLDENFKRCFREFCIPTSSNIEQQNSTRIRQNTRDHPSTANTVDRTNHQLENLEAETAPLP
Opioid receptors; mu & delta (Homo sapiens), sequence (P41143 whole entry, looked up): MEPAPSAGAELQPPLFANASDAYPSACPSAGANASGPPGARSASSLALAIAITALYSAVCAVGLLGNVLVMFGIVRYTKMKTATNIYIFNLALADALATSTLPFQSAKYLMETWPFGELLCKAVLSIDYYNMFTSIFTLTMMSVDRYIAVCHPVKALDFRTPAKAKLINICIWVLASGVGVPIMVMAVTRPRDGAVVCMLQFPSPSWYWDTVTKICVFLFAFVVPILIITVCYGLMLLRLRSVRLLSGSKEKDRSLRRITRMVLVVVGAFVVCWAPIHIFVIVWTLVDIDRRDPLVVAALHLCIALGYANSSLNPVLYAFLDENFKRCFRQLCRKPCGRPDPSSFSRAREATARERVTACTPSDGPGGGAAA
How it was run: (§4)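 Ratios of Ke values, μ/δ or κ/δ. Each Ke = [antagonist]/(IC50 ratio − 1). δ from DADLE in mouse vas deferens; μ (morphine) and κ (ethylketazocine) in guinea pig ileum. 15 min antagonist preincubation, n ≥ 3.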

[11] = target: Opioid receptors; delta & kappa (Homo sapiens) (UniProt P41145+P41143); experiment: Selectivity ratio was determined from Ke value of Opioid receptor kappa 1 and Opioid receptor delta 1; format: protein assay; conditions: Cavia porcellus; how it was run: as §4
Opioid receptors; delta & kappa (Homo sapiens), sequence (P41143 whole entry, looked up): as above
Opioid receptors; delta & kappa (Homo sapiens), sequence (P41145 whole entry, looked up): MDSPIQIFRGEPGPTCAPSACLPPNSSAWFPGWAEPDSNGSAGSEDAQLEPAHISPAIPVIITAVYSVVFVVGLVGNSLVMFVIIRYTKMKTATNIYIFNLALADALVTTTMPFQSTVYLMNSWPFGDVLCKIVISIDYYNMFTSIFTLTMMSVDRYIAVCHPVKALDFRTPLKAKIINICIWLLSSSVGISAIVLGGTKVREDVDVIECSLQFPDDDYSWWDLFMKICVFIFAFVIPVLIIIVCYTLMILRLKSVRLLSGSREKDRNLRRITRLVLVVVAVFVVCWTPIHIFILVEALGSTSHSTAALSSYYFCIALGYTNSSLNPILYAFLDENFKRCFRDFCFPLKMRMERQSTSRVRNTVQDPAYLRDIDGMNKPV

[12] = target: T1, Kappa-type opioid receptor (Cavia porcellus, UniProt P41144); experiment: Binding affinity was measured by the displacement of [3H]- EK in guinea pig brain membrane of opioid receptor kappa; format: cell membranes
T1 sequence (P41144 whole entry): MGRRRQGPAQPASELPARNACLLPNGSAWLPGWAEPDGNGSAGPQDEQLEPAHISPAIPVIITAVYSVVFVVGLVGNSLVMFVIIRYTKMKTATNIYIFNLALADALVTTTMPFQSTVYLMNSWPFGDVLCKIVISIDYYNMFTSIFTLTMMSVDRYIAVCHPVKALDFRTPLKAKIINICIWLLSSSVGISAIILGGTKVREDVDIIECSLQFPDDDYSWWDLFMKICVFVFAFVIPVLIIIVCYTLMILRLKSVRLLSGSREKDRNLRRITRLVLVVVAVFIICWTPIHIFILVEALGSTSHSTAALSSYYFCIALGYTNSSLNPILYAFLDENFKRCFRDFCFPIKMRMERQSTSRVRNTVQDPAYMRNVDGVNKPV
How it was run: (§5)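 Radioligand displacement from guinea pig brain membranes, modified Werling method. μ sites: [3H]DAMGO. δ sites: [3H]DADLE with 1 μM DAMGO. κ sites: [3H]ethylketazocine with 1 μM DAMGO.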

[13] = target: T2, Mu-type opioid receptor (Cavia porcellus, UniProt P97266); experiment: Binding affinity was measured by the displacement of [3H]- DAMGO in guinea pig brain membrane of Opioid receptor mu 1; format: cell membranes; how it was run: as §5
T2 sequence (P97266 whole entry): as the sequence (P97266 whole entry) above

[14] = target: T1, Kappa-type opioid receptor; experiment: Binding affinity was measured by the displacement of [3H]- EK in guinea pig brain membrane of Opioid receptor kappa 1; format: cell membranes; how it was run: as §5
[15] = target: T2, Mu-type opioid receptor; experiment: Binding affinity was measured by the displacement of [3H]- DAMGO in guinea pig brain membrane of opioid receptor mu; format: cell membranes; how it was run: as §5

Kappa-type opioid receptor (Cavia porcellus), sequence (P41144 whole entry): as the sequence (P41144 whole entry) above

Oc1ccc2c3c1O[C@H]1c4[nH]c5cc(F)ccc5c4C[C@@]4(O)[C@@H](C2)N(CC2CC2)CC[C@]314
Ke [1]: > 167 nM | IC50 ratio [2]: 1.6 | IC50 ratio [3]: 1.8 | IC50 ratio [4]: 1.8 | IC50 ratio [5]: 24 | Ke [6]: > 125 nM | IC50 ratio [7]: 1.6 | IC50 ratio [8]: 24 | Ke [9]: 4.4 nM | Selectivity ratio [10]: > 28 | Selectivity ratio [11]: > 38

Oc1ccc2c3c1O[C@H]1c4[nH]c5ccccc5c4C[C@@]4(O)[C@@H](C2)N(CC2CC2)CC[C@]314 [NALTRINDOLE]
Ki [12]: 332 nM | Ki [13]: 3.8 nM | Ki [14]: 332 nM

CCOc1cccc2c3c([nH]c12)[C@@H]1Oc2c(O)ccc4c2[C@@]12CCN(CC1CC1)[C@H](C4)[C@]2(O)C3
IC50 ratio [2]: 0.67 | IC50 ratio [3]: 8.3 | IC50 ratio [4]: 8.3 | IC50 ratio [5]: 178 | Ke [6]: 13 nM | IC50 ratio [7]: 0.67 | IC50 ratio [8]: 178 | Ke [9]: 0.57 nM | Selectivity ratio [10]: 24

COc1cccc2c3c([nH]c12)[C@@H]1Oc2c(O)ccc4c2[C@@]12CCN(CC1CC1)[C@H](C4)[C@]2(O)C3
Ke [1]: > 185 nM | IC50 ratio [2]: 1.5 | IC50 ratio [3]: 3 | IC50 ratio [4]: 3 | IC50 ratio [5]: 66 | Ke [6]: 50 nM | Ki [15]: 16 nM | IC50 ratio [7]: 1.5 | IC50 ratio [8]: 66 | Ki [12]: 43 nM | Ke [9]: 1.5 nM | Ki [13]: 16 nM | Ki [14]: 43 nM | Selectivity ratio [10]: 32 | Selectivity ratio [11]: > 120

Oc1ccc2c3c1O[C@H]1c4[nH]c5c(ccc6ccccc65)c4C[C@@]4(O)[C@@H](C2)N(CC2CC2)CC[C@]314
Ke [1]: > 111 nM | IC50 ratio [2]: 0.9 | IC50 ratio [3]: 1.2 | IC50 ratio [4]: 1.2 | IC50 ratio [5]: 12.1 | Ke [6]: > 500 nM | IC50 ratio [7]: 0.9 | IC50 ratio [8]: 12.1 | Ke [9]: 9 nM | Selectivity ratio [10]: > 55 | Selectivity ratio [11]: > 12

Oc1ccc2[nH]c3c(c2c1)C[C@@]1(O)[C@H]2Cc4ccc(O)c5c4[C@@]1(CCN2CC1CC1)[C@H]3O5
Ke [1]: 48 nM | IC50 ratio [2]: 3.1 | IC50 ratio [3]: 6.4 | IC50 ratio [4]: 6.4 | IC50 ratio [5]: 4.7 | Ke [6]: 19 nM | IC50 ratio [7]: 3.1 | IC50 ratio [8]: 4.7 | Ke [9]: 27 nM | Selectivity ratio [10]: 0.7 | Selectivity ratio [11]: 1.8

Oc1ccc2c3c1O[C@H]1c4[nH]c5c(O)cccc5c4C[C@@]4(O)[C@@H](C2)N(CC2CC2)CC[C@]314
Ke [1]: > 250 nM | IC50 ratio [2]: 1.4 | IC50 ratio [3]: 1.9 | IC50 ratio [4]: 1.9 | IC50 ratio [5]: 239 | Ke [6]: > 111 nM | IC50 ratio [7]: 1.4 | IC50 ratio [8]: 239 | Ke [9]: 0.42 nM | Selectivity ratio [10]: > 264 | Selectivity ratio [11]: > 595

Cc1cccc2c3c([nH]c12)[C@@H]1Oc2c(O)ccc4c2[C@@]12CCN(CC1CC1)[C@H](C4)[C@]2(O)C3
Ke [1]: > 333 nM | IC50 ratio [2]: 1.3 | IC50 ratio [3]: 7.1 | IC50 ratio [4]: 7.1 | IC50 ratio [5]: 67 | IC50 ratio [7]: 1.3 | IC50 ratio [8]: 67 | Selectivity ratio [11]: > 221

C=CCN1CC[C@]23c4c5ccc(O)c4O[C@H]2c2[nH]c4ccccc4c2C[C@@]3(O)[C@H]1C5
Ke [1]: > 82 nM | IC50 ratio [2]: 2.2 | IC50 ratio [3]: 1.1 | IC50 ratio [4]: 1.1 | IC50 ratio [5]: 93 | Ke [6]: > 714 nM | Ki [15]: 104 nM | IC50 ratio [7]: 2.2 | IC50 ratio [8]: 93 | Ki [12]: 321 nM | Ke [9]: 1.1 nM | Ki [13]: 104 nM | Ki [14]: 321 nM | Selectivity ratio [10]: > 655 | Selectivity ratio [11]: > 75
